M4 PAM – potentiates acetylcholine response at human M4 receptor. CHO-K1 hM4/Gqi5, Fluo-8 calcium fluorescence, ACh EC20; 0% = ACh EC20, 100% = maximal ACh. activation, % at 3 µM. AID 624126. actives 0.4% (n = 360,000);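 active means activation above its plate's cutoff, the mean activation of sample wells plus 3 SD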
M5 PAM – potentiates acetylcholine response at human M5 receptor; P08912; CHO-K1 hM5, Fluo-8 calcium, ACh EC20 PAM; 0% = ACh EC20, 100% = ACh EC100; activation, % at 3 µM; actives 0.3% (n = 360,000); AID 624038;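 active means activation above the run cutoff, the mean activation of all test compounds plus 3 SD, cut at about 18% in these data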
Target sequence (P08912 whole entry, looked up): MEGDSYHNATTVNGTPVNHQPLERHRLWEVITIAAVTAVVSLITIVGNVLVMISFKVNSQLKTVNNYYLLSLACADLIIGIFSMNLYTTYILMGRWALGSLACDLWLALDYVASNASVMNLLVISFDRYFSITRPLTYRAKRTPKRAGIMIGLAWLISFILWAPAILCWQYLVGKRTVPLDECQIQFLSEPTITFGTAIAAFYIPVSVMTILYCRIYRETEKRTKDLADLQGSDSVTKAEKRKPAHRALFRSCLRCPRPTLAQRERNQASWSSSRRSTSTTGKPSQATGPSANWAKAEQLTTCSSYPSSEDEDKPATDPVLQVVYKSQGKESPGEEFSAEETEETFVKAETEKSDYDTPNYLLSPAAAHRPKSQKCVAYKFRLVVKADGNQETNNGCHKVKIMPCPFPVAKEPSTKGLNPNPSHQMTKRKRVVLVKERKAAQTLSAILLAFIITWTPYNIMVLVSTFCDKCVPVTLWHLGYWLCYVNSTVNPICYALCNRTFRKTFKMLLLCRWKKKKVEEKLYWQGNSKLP
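Replicates: One well per compound, no replicates | System: Human M5 receptor in CHO-K1 cells | Benchmarks: Low control EC20 acetylcholine (0%), high control EC100 acetylcholine (100%) | Probe or stimulus: Acetylcholine, EC20 level | Times: Fluo-8 loading 80 min at 37 °C plus 30 min room temperature | Signal: Intracellular calcium via Fluo-8 fluorescence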
M4 ag – agonists of human muscarinic M4 receptor (CHRM4). CHO-K1 hM4/Gqi5, Fluo-8 calcium fluorescence; vehicle 0%, full acetylcholine response 100%. activation, % at 3 µM. actives 0.14% (n = 360,000);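 active means activation above the run mean over all test wells plus 3 SD, cut at about 32% in these data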;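 further: peak over basal fluorescence ratio per well then scaled between controls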
CHRM5 agonist – agonists of human muscarinic M5 receptor (CHRM5); P08912; CHO-K1 hM5 cells, Fluo-8 calcium fluorescence; 0% DMSO wells, 100% maximal acetylcholine response; activation, % at 3 µM; actives 0.19% (n = 360,000); AID 624037;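 active means activation above the run's mean over test compounds plus 3 SD, cut at about 23% in these data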;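 further: signal is peak over basal fluorescence ratio across the kinetic read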
M4 antag – antagonists of human muscarinic M4 receptor (CHRM4). P08173. CHO-hM4 cells, ACh EC80, Fluo-8 calcium fluorescence. inhibition, % at 3 µM. actives 0.73% (n = 360,000);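 active means inhibition above its plate's cutoff, the mean inhibition of sample wells plus 3 SD, cut at about 27% in these data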
M5 antag – antagonists of human muscarinic M5 receptor (CHRM5). P08912. CHO-hM5 cells, Fluo-8 calcium fluorescence, ACh EC80. inhibition, % at 3 µM. actives 0.59% (n = 360,000). AID 624040;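 active means inhibition above a per-plate cutoff, the mean of that plate's test compounds plus 3 SD, cut at about 27% in these data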
Large screens that a line does not name were inactive. Compounds with a hit are over-represented: about 1.8% of the library has one in this group of screens.

O=C(c1ccncc1)N1N=C(c2ccc(Br)cc2)CC1c1ccccc1O (stereo not given)	M5 antag 32
COc1cc(C)ccc1S(=O)(=O)NC(=O)C1(C)CCN1C(=O)c1ccc(C(F)(F)F)nc1C (stereo not given)	none
CN(CCOC(=O)C1c2ccccc2Oc2ccccc21)C(C)(C)C	M4 antag 99, M5 antag 98
O=C(O)c1cccc(Cn2cc(Br)cn2)c1	none
O=C1N[C@@H](c2ccccc2)COC(=O)[C@H](Cc2ccc(F)cc2)C/C=C\C[C@H]1CC(=O)N(CCO)Cc1ccccc1	M5 PAM 18.1
O=S1(=O)Nc2c(ccc3cccnc23)-c2ccccc21	M4 antag 30, M5 antag 31
CC(=O)Nc1ccccc1-c1nc2cc(C#N)c(C#N)cc2[nH]c1=O	none
CCc1ccc(NC(=O)C2CCN(S(=O)(=O)c3ccc4c(c3)NC(=O)C(C)S4)CC2)cc1 (stereo not given)	M5 antag 34
CC1CCN(CCCCOc2cccc(C(C)C)c2)CC1	M4 antag 33.7
COc1ccc(-n2ccnc2CN2CCN(C3CCCC3)C(CCO)C2)cc1 (stereo not given)	none
CC1CCN(S(=O)(=O)c2ccc(NC(=O)Cn3nnc(-c4ccccc4F)n3)cc2)CC1	M5 antag 31.4
Cc1ccc(NC(=O)c2cc(NC(=O)c3ccco3)ccc2N2CCOCC2)cc1	none
CNC(=O)Cn1nc(C)c(S(=O)(=O)N2CCOCC2)c1C	none
CCOC(=O)c1ccc2ncc(C(=O)OCC)c(NCCCN3CCOCC3)c2c1	none
O=C(O)CP(=O)(c1ccccc1)c1ccccc1	M4 PAM 22
CC(Oc1ccc(Br)cc1)C(=O)Nc1ccc(S(=O)(=O)NC2=NCCCCC2)cc1 (stereo not given)	M4 ag 39.3, CHRM5 agonist 29.1
CCc1ccc2c(c1)cc(CN(C(=S)Nc1ccccc1)C1CC1)c1nnnn12	M4 PAM 32
CN(C)c1ccc(/C=C/C(=O)c2ccc3c(c2)OCO3)cc1	M4 ag 120.8, CHRM5 agonist 75.9, M4 antag 26.8
CC[C@H](C)Cc1cn([C@@H](CCCCNC(=O)OC(C)(C)C)C(=O)NCCCCCCCCCCC(=O)N2CCN(C(=O)OC(C)(C)C)CC2)nn1	M4 antag 28
CC(=O)Nc1cccc(-c2ccnc3c2CC(C)(C(=O)Nc2cccc(OC(F)(F)F)c2)O3)c1 (stereo not given)	none
Cc1nc2sc(C(=O)c3ccccc3)c(N)c2c(C)c1C	M4 ag 69, M4 antag 67
O=S1(=O)N=C(Nc2ccc(O)cc2)c2ccccc21	M5 PAM 21
CCCC(=O)Nc1ccc(S(=O)(=O)N2CCc3ccccc32)cc1	none
O=C(NCCN1CCC(n2c(=O)[nH]c3ccccc32)CC1)c1cc(F)cc(F)c1	none
COc1ccc(S(=O)(=O)Nc2ccc3c(c2)OCO3)cc1OC	none
CN(CCOc1ccc(Cl)cc1)C(=O)c1cc(-c2ccco2)nc2ccccc12	M5 antag 28
COc1cccc(C2SCC(=O)N2c2ccc(C)cc2)c1OC (stereo not given)	M4 antag 65
C[C@@H](NC(=O)c1nc[nH]c1C(=O)OCc1ccccc1)c1ccccc1	none
Nc1ccc(-c2c3ccc(=O)cc-3oc3cc(O)ccc23)c(C(=O)O)c1	M4 ag 425.7, CHRM5 agonist 270.2, M5 antag 41.5
CC(C)C[C@H]1CN([C@@H](CC(C)C)CN2CCC[C@H]2CN2C(=O)C(=O)NC[C@@H]2Cc2ccc(O)cc2)C(=O)C(=O)N1CC1CCCCCC1	none
CCC[C@@H](CN1CCC[C@H]1CN1C(N)=NC[C@@H]1Cc1ccccc1)N1C[C@@H]([C@H](C)CC)N(CCCC2CCCC2)C1=N	M4 antag 41.5
Cc1ccc(S(=O)(=O)N2C[C@H]3C(=O)C[C@@H](c4cccc(Cl)c4)N(S(=O)(=O)c4ccc(C)cc4)[C@H]3C[C@H]2c2ccc(Cl)cc2)cc1	none
Cn1c(=O)c2[nH]c(C3CC=CCC3)nc2n(C)c1=O (stereo not given)	none
OC(c1ccc(Cl)c(Cl)c1)c1ncc(-c2ccccc2C(F)(F)F)[nH]1 (stereo not given)	none
CCC(c1nnnn1-c1c(C)cccc1C)N1CCN(CCN2CCOCC2)CC1 (stereo not given)	none
Oc1ccc(N=Nc2ccc3c(c2)OCCO3)c2ncccc12	M4 ag 37, CHRM5 agonist 28, M4 antag 30, M5 antag 36
Cc1cc(C)c2c(N)c(C(=O)c3ccc(Cl)cc3)sc2n1	M4 PAM 28
O=C(Cc1ccccc1)Nc1nnc(-c2cccc([N+](=O)[O-])c2)s1	M4 PAM 34.8
O=C(O)C(Cc1c[nH]c2ccccc12)NS(=O)(=O)c1ccc2ccccc2c1 (stereo not given)	M4 PAM 20
CC(C)(C)S(=O)(=O)c1cnc(N2CCCCC2)nc1N	none
Fc1ccc(CNC(=S)NCc2cccc(Cl)c2)cc1	none
CCCC(=O)Nc1ccc(C(=O)NNC(=S)NC(=O)c2cccs2)cc1	none
COCCNC(=O)CN(Cc1ccccc1)S(=O)(=O)c1ccc2nc(C)sc2c1	none
O=C(C[C@@H]1C[C@@H]2c3cc(NC(=O)C4CCOCC4)ccc3O[C@@H]2[C@H](CO)O1)NCc1ccccn1	none
Cc1nc2ccc(NC(=O)Cc3c(F)cccc3Cl)cc2s1	none
CCCCc1cc(=O)oc2cc(C)cc(OCC(=O)NC(Cc3ccc(Cl)cc3)C(=O)O)c12 (stereo not given)	none
COc1ccc(-c2csc(NC(=O)c3ccccc3S(C)(=O)=O)n2)cc1	none
O=C(/C(=C/c1ccc(Cl)cc1)c1nc2ccccc2[nH]1)c1cccs1	M4 antag 66.4
CCOC(=O)[C@]12CCC=C1N(Cc1ccc3c(c1)OCO3)C(=O)[C@H](CC(=O)NCCCOC)C2	none
CCCCC(=O)c1ccc(OC(=O)c2ccc([N+](=O)[O-])cc2)cc1	none
CCS(=O)(=O)N1CCC(NC(C)=O)(c2ccccc2)CC1	none
Cc1cccc(Nc2ncccc2C(=O)NCc2cccs2)c1C	M4 antag 38
O=C1OC(C(=O)Nc2ccccc2)Cc2ccccc21 (stereo not given)	none
COCCNC(=O)c1cc2c(c(-c3cccc(-c4cc5ccccc5o4)c3)n1)[C@H](CCO)N(S(=O)C(C)(C)C)C2 (stereo not given in full)	none
Cc1cccc2c3c([nH]c12)CCN(C)C3	none
O=[N+]([O-])c1ccc(C[n+]2ccccc2)cc1	M4 PAM 25
Cn1c(SCc2ccc(Br)cc2)nc2ccccc2c1=O	none
CCCn1c(SCC(=O)Nc2cccc(F)c2)nc(O)cc1=O	M4 ag 41, M4 antag 27, M5 antag 34
O=C1C=CC(=O)N1CCNc1ncc(C(F)(F)F)cc1Cl	M4 antag 28.0
CCOc1ccc(NC(=O)CCC(=O)NNC(=O)COc2ccc(C)cc2)cc1	M5 antag 30.1
CCOC(=O)C1CCCN(Cc2nc3ccc([N+](=O)[O-])cc3c(=O)n2-c2ccc(OC)cc2OC)C1 (stereo not given)	CHRM5 agonist 29
